High-throughput results: PubChem BioAssay, Johns Hopkins Ion Channel Center
Compounds with a hit are over-represented: about 3.8% of the library has one in this group of screens.
KCNQ1 block = inhibitors of human KCNQ1 potassium channel. CHO-K1 KCNQ1, FluxOR thallium flux fluorescence; active compounds read high. P51787. B-score at 10 µM. 310,000 compounds, 1.3% hits. AID 2642;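 active = compounds whose thallium flux B-score, printed positive for inhibition, exceeds three library SD while starting fluorescence stays within three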;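 note: channel opened by potassium depolarization with thallium stimulus after 20 min compound exposure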
Target sequence (P51787 whole entry, looked up): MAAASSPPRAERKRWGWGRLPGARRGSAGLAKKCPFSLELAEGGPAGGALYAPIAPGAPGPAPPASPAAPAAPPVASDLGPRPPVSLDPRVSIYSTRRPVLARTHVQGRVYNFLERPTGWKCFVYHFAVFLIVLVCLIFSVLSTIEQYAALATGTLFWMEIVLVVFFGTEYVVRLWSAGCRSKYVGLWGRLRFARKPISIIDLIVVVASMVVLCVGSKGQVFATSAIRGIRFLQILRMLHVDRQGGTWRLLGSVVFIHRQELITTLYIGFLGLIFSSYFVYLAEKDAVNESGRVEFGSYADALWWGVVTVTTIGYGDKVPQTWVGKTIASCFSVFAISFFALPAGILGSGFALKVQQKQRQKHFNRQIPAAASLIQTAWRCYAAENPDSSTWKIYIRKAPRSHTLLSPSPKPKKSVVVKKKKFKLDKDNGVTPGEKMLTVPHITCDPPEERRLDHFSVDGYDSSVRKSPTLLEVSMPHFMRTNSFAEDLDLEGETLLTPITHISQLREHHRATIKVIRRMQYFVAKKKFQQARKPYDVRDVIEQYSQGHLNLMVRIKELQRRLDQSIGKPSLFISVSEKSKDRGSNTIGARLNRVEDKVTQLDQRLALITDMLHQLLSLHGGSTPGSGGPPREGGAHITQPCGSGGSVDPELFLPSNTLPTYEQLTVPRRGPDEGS
KCNK9 inh = human KCNK9 channel inhibition; HEK293 KCNK9, FluxOR thallium flux fluorescence; active compounds read low; B-score at 10 µM; 310,000 compounds, 1.2% hits; AID 488922;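 active = ratio B-score over 3 SD below the library mean, with starting fluorescence within 5 SD of its mean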;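 note: negative B-score means less thallium flux so channel inhibition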
hERG protect = compounds protecting human hERG from proarrhythmic drug block; activation (rescue from dofetilide block), less the hit threshold, % at 10 µM; 310,000 compounds, 0.51% hits; AID 1511; CHO-hERG, FluxOR thallium flux, dofetilide IC70 present;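 active = activation above the mean of controls blocked by dofetilide plus 5 SD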;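 note: thallium influx through hERG after potassium depolarization seen as dye fluorescence rise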
KCNK3 inh = human KCNK3 channel inhibition, primary screen. O14649. CHO-KCNK3 thallium flux, FluxOR fluorescence; active compounds read low. B-score at 10 µM. 340,000 compounds, 0.84% hits. AID 602410;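 active = B-score under library mean minus 4 SD, starting fluorescence ratio at most library mean plus 5 SD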;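 note: more negative B-score means stronger inhibition of thallium flux through KCNK3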
Kir21 block = inhibitors of mouse Kir2.1 inward-rectifier potassium channel | P35561 | HEK293-Kir2.1, FluxOR thallium flux fluorescence; active compounds read low | B-score at 10 µM | 310,000 compounds, 0.85% hits;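 active = fluorescence ratio B-score at or below minus 3 SD of library scores, with starting-brightness B-score within 2 SD, cut at about -4.2 in these data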;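 note: channel flux triggered by added potassium and thallium sulfate stimulus; B-score of peak minus minimum fluorescence over baseline after thallium stimulus; more negative B-score means stronger Kir2.1 block with less thallium influx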
KCNQ1 pot = human KCNQ1 channel potentiation or activation; P51787; CHO-K1 KCNQ1, thallium flux FluxOR fluorescence; active compounds read high; B-score at 10 µM; 310,000 compounds, 0.35% hits;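 active = fluorescence ratio B-score, a plate-corrected score, at least three library SD, with initial intensity B-score within 5 SD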
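System: Stable KCNQ1 CHO-K1 line | Incubation: 90 min dye loading and 20 min compound exposure, both at room temperature | Measure: Ratio B score | Medium: Assay buffer for compound exposure, DMSO matched across wells | Compound dosing: Single-concentration screen | Probe or stimulus: K+/Tl+ depolarizing stimulus | Measured by: Kinetic FluxOR fluorescence, 10 s baseline plus 110 s post-stimulus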
KCNK3 inh conf = human KCNK3 channel inhibition, confirmation assay | ratio percent of control, % at 10 µM | AID 651638 | 2,400 compounds, 99% hits | CHO-KCNK3 thallium flux, FluxOR fluorescence; 0% buffer, 100% carvedilol maximal block | shares compounds with KCNK3 inh;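 active = ratio percent of control, averaged over triplicates, above buffer control mean plus 5 SD, cut at about 64% in these data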;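 note: ratio is the fluorescence rise from min to max over baseline after thallium stimulus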
KCNK3 uninduced = counter-screen for KCNK3 inhibitors: effect in non-induced cells; non-induced KCNK3 parental cells, FluxOR thallium flux; active compounds read low; 2,400 compounds, 40% hits; AID 651747; shares compounds with KCNK3 inh; thallium flux ratio (lower = more inhibition) at 10 µM;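 active = thallium flux ratio, averaged over three wells, more than 5 SD below the buffer control mean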;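 note: host cells are CHO cells without KCNK3 induction; ratio is peak minus trough fluorescence over baseline then normalized to buffer controls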
* marks the source's active call; other numbers are inactive results; i = inactive; . = not tested or not shown.

SMILES	KCNQ1 block	KCNK9 inh	hERG protect	KCNK3 inh	Kir21 block	KCNQ1 pot	KCNK3 inh conf	KCNK3 uninduced
COc1ccc(-c2csc(N(CC3CCCO3)C(=O)c3cccs3)n2)cc1 (configuration not stated)	i	i	-14	-10*	0.13	i	117*	i
CC(=O)OC(COc1cccc(C)c1)Cn1cnc2ccccc21 (configuration not stated)	i	i	-11	-9.4*	-1.5	i	126*	0.16*
Cc1cc(C)n(C(=O)/C(C#N)=N\Nc2ccccc2[N+](=O)[O-])n1	i	i	-21	i	2.1	i	.	.
CCOC(=O)C1=C(CSc2nc(CC)c(C)cc2C#N)OC(N)=C(C#N)C1c1ccccc1 (configuration not stated)	i	i	-7	-9.8*	0.45	i	109*	i
CCN1CCN(CCCNC(=O)c2ccc3c(=O)n(CCc4ccccc4)c(=O)[nH]c3c2)CC1	i	i	-10	i	0.76	i	.	.
O=C(NNC(=O)c1ccc(=O)[nH]c1)c1ccc(NS(=O)(=O)c2cccs2)cc1	.	.	.	i	.	.	.	.
CC1=C(C(=O)Nc2cccc(C(=O)NCc3ccccc3C)c2)SCCO1	i	-6.6*	-11	-8.8*	-0.92	i	100*	i
O=C(CSc1nc(-c2ccccc2)c(-c2ccccc2)[nH]1)Nc1ccc2c(c1)OCO2	i	i	-5	i	-0.6	i	.	.
CCc1ccc2[nH]c3nc(C)cc(C)c3c(=O)c2c1	i	i	-1	i	0.37	i	.	.
Cc1ccc(C)c(N2CCN(S(=O)(=O)c3cccc4cccnc34)CC2)c1	i	i	-10	-9.9*	-1.6	i	116*	0.15*
O=C(Nc1cccc(-c2nc3ncccc3o2)c1)c1ccccc1	i	i	-33	i	-1.3	i	.	.
Cc1ccc(C)c(NS(=O)(=O)c2cc(C(=O)NCCSC3CCCCC3)ccc2C)c1	i	-7.9*	-5	-10*	-0.93	i	110*	i
CC(NC(=O)NC(N)=O)(C(F)(F)F)C(F)(F)F	i	i	-1	i	1.8	i	.	.
Cc1nc2ccccn2c1C(=O)CSc1ccccc1Cl	i	i	-3	i	0.28	i	.	.
COc1ccc(OC)c(NC(=O)CSc2ccc3ccccc3c2)c1	i	i	-6	-11*	-1.2	i	118*	i
COc1ccc(OC)c(C(=O)COC(=O)c2cc(C)oc2C)c1	i	i	-14	-10*	1.5	i	119*	i
Cc1ccc(NC(=O)NC2CCCCCCC2)c(C)c1	i	i	-11	i	-0.75	i	.	.
c1ccc(CN2C3=NCCN3c3ccccc32)cc1	i	i	-6	i	-1.4	i	.	.
CCOC(=O)c1cnc(-n2nc(C)cc2C)nc1NC1CCCC1	i	i	-30	-9.4*	-0.06	i	131*	0.11*
COC(=O)c1ccc(NC(=O)c2cccc(OC)c2)cc1	i	i	-7	i	0.22	i	.	.
CCSc1nc2ccccc2c(=O)n1CCc1ccc(OC)c(OC)c1	i	i	-13	-9.4*	0.65	i	98*	i
Cc1ccc(CNC(=O)C2c3ccccc3C(=O)N3CCc4ccccc4C23)o1 (configuration not stated)	i	i	-27	i	-0.08	i	.	.
O=C1CC[C@H](O)CCN1CCSc1ccc(Br)cc1	.	.	.	i	.	.	.	.
CC[N+](C)(C)CC/C=C1/c2ccccc2Sc2ccc(Cl)cc21	i	i	-6	i	1.9	i	.	.
O=C(CN1CCN(Cc2ccccc2)CC1)N1CCCc2c1c(=O)oc1ccc(O)cc21	i	i	-10	i	-0.36	i	.	.
SMILES	KCNQ1 block	KCNK9 inh	hERG protect	KCNK3 inh	Kir21 block	KCNQ1 pot	KCNK3 inh conf	KCNK3 uninduced
CC(NC(=O)Nc1nnc(C(F)(F)F)s1)N1C(=O)C2C3C=CC(C3)C2C1=O (configuration not stated)	i	i	-4	i	0.64	i	.	.
COc1ccc(CCN(Cc2cc3cc(C)cc(C)c3nc2Cl)C(=O)C2CC2)cc1	i	i	-17	-11*	1.1	i	98*	i
O=C(Nc1ccc2nc(C3CC3)n(Cc3ccc(F)cc3)c(=O)c2c1)c1ccco1	i	i	-8	-9.9*	0.84	i	89*	i
Cc1ccc(C(=O)NC(C)c2ccc(F)cc2)cc1 (configuration not stated)	i	i	-4	i	-3.5	i	.	.
COc1ccc2cc(C(=O)/C=C/c3cc(OC)c(O)c(OC)c3)ccc2c1	i	i	-11	-9.8*	-0.32	i	131*	0.13*
COc1ccc(C(NCC(=O)NC(C)c2ccc(Cl)cc2)c2ccccc2)cc1 (configuration not stated)	i	i	-1	-9.5*	0.01	i	126*	0.12*
Cc1cccc(NC(=O)C(C)C(=O)c2ccccc2)c1 (configuration not stated)	i	i	-8	i	-0.24	i	.	.
FC(F)(F)c1cnc(COc2ccc(Cl)cc2Cl)c(Cl)c1	i	i	-2	-9.7*	0.09	i	102*	i
COc1ccc(C(=O)C2CCCN(S(=O)(=O)c3ccc(C(C)=O)cc3)C2)c(C)c1 (configuration not stated)	i	i	-8	-10*	0.19	i	120*	0.15*
C=CCSc1nc(N(CC)CC)c2sccc2n1	i	i	-6	-10*	-1.3	i	121*	i
c1ccc(Cn2nnnc2C(c2cccs2)N2CCCCCC2)cc1 (configuration not stated)	i	i	-6	-10*	-1.4	i	116*	0.13*
CN1CCN(Cc2nc3c(c(=O)n(C)c(=O)n3C)n2CCCc2ccccc2)CC1	i	i	-14	i	-0.91	i	.	.
O=C(c1ccc(Cl)cc1[N+](=O)[O-])N(Cc1ccccc1)Cc1ccccc1	i	i	-14	.	-0.58	i	.	.
C(=N\N1CCN(Cc2ccccc2)CC1)/c1cccs1	i	i	-4	i	1.9	i	.	.
